Data as given in ChEMBL document CHEMBL4513216, “Probing the Open Global Health Chemical Diversity Library for Multistage-Active Starting Points for Next-Generation Antimalarials” (ACS Infect Dis, 2020).

Experiment: Toxicity liver stage against HepG2, at 10uM
Assay type: cell-based
Parameters: test concentration 10 uM, cell line HepG2-A16-CD81EGFP
Settings: human, HepG2-A16-CD81EGFP cells; read-out: INHIBITION
How it was run: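 Uninfected HepG2-A16-CD81EGFP cells, 3 × 10^3 per well, 1536-well, plated on prespotted compound at 10 μM final, parasite-free screening media added to match infected plates; puromycin 10 μM positive, DMSO 0.5% negative; run in parallel with 48 h PbLuc assay at 37 °C, 5% CO2; viability by CellTiter-Glo luminescence, normalized to controls.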

Structure (SMILES) | cytotoxicity at 10 µM
CN(C)c1nccc(C2CCCCN2Cc2cnn3cccnc23)n1 (configuration not stated) | 10.5%
CCN1CCN(C[C@@H]2CN(c3ncccc3Cl)C[C@@H]2CO)CC1 | -4.81%
CN1CCCC(Cc2cncc(C(=O)N3CCOCC3)c2)C1 (configuration not stated) | 6.32%
COc1c(C2CCCN2Cc2noc(C)n2)c(C)nn1C (configuration not stated) | -12.5%
CN(CCCc1nccn1C)c1nccc(N2CCC(O)C2)n1 (configuration not stated) | 10.2%
COCCN1C[C@@H]2CN(Cc3cccc(F)c3)CCC[C@]2(C(=O)O)C1 | 0.928%
O=c1[nH]c(COc2ccccc2Cl)nc2c1CCNC2 | 1.97%
Cn1nc2c(cc1=O)CN(Cc1nc(C3CC3)no1)CC2 | -10.8%
O=C(c1ccc[nH]1)N1CCN(C(c2ccccc2)C(F)(F)F)CC1 (configuration not stated) | 8.3%
COC1CCN(C(=O)c2ccc3ncsc3c2)CC1 | -10.3%
COCC(=O)N1CCCC1c1csc(Nc2cnccn2)n1 (configuration not stated) | -8.11%
COCc1nc(C(=O)NS(=O)(=O)c2ccc(OC)c(C)c2)cs1 | 1.06%
CCOCCOc1ccccc1C(=O)N1CCCC(c2ncc[nH]2)C1 (configuration not stated) | -14.2%
O=C(O)C1(Cc2cc(-c3cccc(F)c3)no2)CCOCC1 | -4.97%
CC(NC(=O)NCC(F)(F)F)c1nncn1C (configuration not stated) | -1.63%
Cc1n[nH]c(CN2CCN(CC3CC3)[C@@H]3CS(=O)(=O)C[C@@H]32)n1 | -15.8%
O=C(NCCNC(=O)C1CCCCC1)NCCn1cccc1 | 2.89%
CNC(=O)C1CN(C(=O)c2ccncc2)CCN(S(C)(=O)=O)C1 (configuration not stated) | 6.67%
CSCC(=O)NC1CCN(C(C)c2ccccc2)CC1 (configuration not stated) | 3.63%
CCOCc1ncn2c1CN(C(=O)Nc1cccc(C)c1)CC2 | -8.92%
O=C1CCOC[C@]2(CN(Cc3ccccc3)C[C@H]2c2cccnc2)N1 | 4.73%
CCN1CCN(C)C(=O)C12CCN(C(=O)Cc1ccccn1)CC2 | 0.597%
CN(C(=O)c1ccncc1F)c1ccccc1S(C)(=O)=O | 2.23%
CCNc1ccnc(NC2CCN(C(=O)c3ccc(C)cc3)CC2)n1 | 5.09%
COc1cccc(NC(=O)NCC(C)(O)CCSC)c1OC (configuration not stated) | 0.253%

Structure (SMILES) | cytotoxicity at 10 µM
CSc1cccc(CN2CCC(CCC(=O)Nc3ccccc3)CC2)c1 | -2.48%
COCCN1C[C@H]2[C@@H](C1)N(C(=O)COc1ccccc1)CC[C@H]2OC | -1.34%
c1cnc(N2CCC3(CCN(CC4CCCC4)CC3)C2)nc1 | 0.845%
Cc1cc(C)c(CNC(=O)C2CCCN(c3cnccn3)C2)c(=O)[nH]1 (configuration not stated) | -13.7%
O=C(c1ccnnc1)N1C[C@H](OCC2CCOCC2)[C@H]2OCCC[C@H]21 | 3.86%
CNC(=O)COc1ccc(CNCc2cc(F)ccc2F)cc1 | 3.53%
CC(C)c1cc(CN2CCC(N)CC2)no1 | -8.24%
CCN(CC(=O)NC)S(=O)(=O)N1CCCCCC1 | 5.04%
CCCC(=O)N(CCCN1CCOCC1)c1nc2c(F)cccc2s1 | -10.7%
CC(CN1CCCC1=O)NC(=O)c1cc(Cl)c2c(c1)OCO2 (configuration not stated) | -10.4%
O=C(NCc1ccc(Cl)cc1Cl)NCC1(O)CCSC1 (configuration not stated) | -9.12%
Cc1nc(C)n(CC2CCCCN2CC(=O)Nc2cccnc2)n1 (configuration not stated) | -12.4%
CC(CC#N)N(C)Cc1ccccc1Cl (configuration not stated) | -8.67%
COC(=O)CN(C(=O)c1cccc(F)c1Cl)c1cccc(C)n1 | 9.5%
CC(C)CN1CC(c2nc(-c3ccc(F)cc3)c[nH]2)CC1=O (configuration not stated) | 6.8%
O=C(NCCOc1ccccc1)C1NCCc2[nH]cnc21 (configuration not stated) | 8.01%
CCOc1ccccc1C(CC(=O)Nc1ccccn1)NC(C)=O (configuration not stated) | -3.95%
CC(C)CCc1noc(C[S+]([O-])CC(=O)NCc2ccccc2)n1 (configuration not stated) | 5.28%
N#Cc1ccc(CN2CCC(CCc3ccc(O)cc3)CC2)cc1 | 38.8%
CCOC(=O)N1CC(C)=C(C)CN1C(=O)Nc1ccc(Cl)c(Cl)c1 | -0.113%
Nc1nnc(Cn2nnc(-c3ccccc3F)n2)s1 | 3.09%
CN(C)C(=O)NCc1nnc2n1CCN(Cc1cccs1)C2 | -150%
COC1CCN(c2cc(C(C)C)nc3ccnn23)C1 (configuration not stated) | 0.343%
Cc1cc(C2CCCCN2C(=O)CN2CC3(CCNCC3)OC2=O)no1 (configuration not stated) | 8.69%
Cc1noc([C@@]23CCO[C@@H]2CCN(C(=O)c2cc(C)c(C)s2)C3)n1 | 8.73%

Structure (SMILES) | cytotoxicity at 10 µM
Cc1ncc2c(n1)CN(Cc1cccc3c1OCCO3)CC2 | -1.31%
CN1CCC(N(Cc2ccco2)S(=O)(=O)c2cc(Br)ccc2Br)CC1 | -17.7%
CCCS(=O)(=O)N1CCCC(CCC(=O)N(C)CCc2ccccn2)C1 (configuration not stated) | 5.02%
CN(C)C(=O)N1CCOCC2(CCN(c3ncccn3)C2)C1 (configuration not stated) | -9.17%
Cc1ccc(CN2CCCC(c3cncc(C)n3)C2)cn1 (configuration not stated) | -9.35%
CNC(=O)CS(=O)(=O)Cc1coc(-c2ccc(F)cc2)n1 | -9.44%
COc1ccc2[nH]nc(CN3CCC(C(C)N(C)C)CC3)c2c1 (configuration not stated) | -1.45%
CCC(CNC(=O)c1cc(OC)ccc1Br)N1CCc2ccccc2C1 (configuration not stated) | -6.78%
CC(=O)N1CCN(c2nc3c(cnn3C(C)(C)C)c(=O)[nH]2)CC1 | -17.9%
COc1cccc(CNCc2nnc3n2CC(C(F)(F)F)CC3)c1 (configuration not stated) | 14%
CNc1cc(C2CCCN(Cc3ccccc3OCC(=O)O)C2)ccn1 (configuration not stated) | -24.8%
Cn1cc(CCNC(=O)N2CCCC(c3nncn3C)C2)cn1 (configuration not stated) | -4.41%
CC(C)CCN1CC2(CCCN(C(=O)CNC(=O)N(C)C)C2)CCC1=O (configuration not stated) | 9.94%
FC(F)(F)c1[nH]nc2c1CN(Cc1ccccc1)CC2 | 11.8%
FC(F)Oc1ccc(NCc2nc(C3CC3)no2)c(OC(F)F)c1 | 4.19%
Cc1ncsc1C(=O)N1CCCC(CO)(CC2CC2)C1 (configuration not stated) | -1.5%
Cc1cc(N2CCC(Cc3cnccn3)C2)ncn1 (configuration not stated) | -3.24%
CN(C)C(=O)C1CCCN1c1ccnc2ccsc12 (configuration not stated) | -16.8%
COC(=O)c1ccc(N2CCC(C(O)c3ccccc3)CC2)nn1 (configuration not stated) | 1.68%
Cn1c(N2CCOCC2)nc2cc(C(=O)N3CC(O)CO3)ccc21 (configuration not stated) | 18.5%
Cc1cc(-c2cc(S(=O)(=O)N3C[C@H](C4CC4)[C@@H](N)C3)c(C)s2)[nH]n1 | 2.47%
O=C(c1cc(=O)[nH][nH]1)N1CCCC2(CCC(=O)N(C3CCCC3)C2)C1 (configuration not stated) | 0.988%
Cc1nc(C2CCCN2C(=O)CCCn2cncn2)no1 (configuration not stated) | 6.62%
CSC(C)C(=O)NCCC(=O)N1CCN(c2ccccn2)CC1 (configuration not stated) | 3.05%
O=C1CCC2(CCCN(C(=O)c3ccco3)CC2)N1 (configuration not stated) | 3.17%

Structure (SMILES) | cytotoxicity at 10 µM
COc1ccc(C(=O)N2C[C@@H](CN3CCOCC3)[C@@H](CO)C2)c(C)c1 | -13.8%
O=C(NS(=O)(=O)c1ccc2c(c1)CCC2)C1COCCO1 (configuration not stated) | 10.4%
Cc1cccc(NC(=O)[C@@H]2CCCN2Cc2nc(C)c(C)o2)n1 | -4.34%
COCCNc1cccc(C2CCCN2)n1 (configuration not stated) | -25.9%
CNC(=O)CN1CCN(C(=O)Nc2ccc(Cl)cc2F)CC1 | 1.41%
CN1CCCC1CCn1ccnc1-c1nc(-c2ccccc2)no1 (configuration not stated) | -5.35%
CNS(=O)(=O)c1ccc(CNC(=O)N(C)CC(C)C)cc1 | 1.08%
Cc1nccn1CCCC(=O)N1CCN(c2cccnc2)CC1 | -4.98%
O=C(N[C@@H]1CN(Cc2ccoc2)[C@@H]2CCCO[C@@H]21)C1CC1 | 0.0515%
Cn1cccc(NC(=O)N2CCC(COCc3ccccc3)C2)c1=O (configuration not stated) | 3.67%
CS(=O)(=O)N1CCCC1CS(=O)(=O)c1ccccc1 (configuration not stated) | 1.01%
O=C(NCC1CC1)C1CN(C(=O)c2cnccn2)CC12CCOCC2 (configuration not stated) | 8.27%
COCCN1CCC(NCc2ccc(Cl)cc2)C1 (configuration not stated) | -5.56%
Cc1nc(C(=O)N2CCC(Cc3cnc4[nH]ccc4c3)C2)co1 (configuration not stated) | 9.36%
COCC(=O)N1Cc2c(-c3cccc(C)c3)nc(N)nc2C1C (configuration not stated) | -0.607%
CCn1cnnc1CNC(=O)c1cc(Cl)ccc1F | -7.75%
COCCNC(=O)C[C@@H]1COC[C@H]2CN(CC3CCOCC3)C[C@@H]12 | -92.9%
Cc1noc(OCC(=O)N2CCCCC2C)n1 (configuration not stated) | 0.714%
Cc1cc(O)cc(=O)n1CCCC(=O)Nc1n[nH]c2ccccc12 | -10.6%
Cc1nc(CN2C(=O)CC3(CCN(C(N)=O)CC3)c3ccccc32)cs1 | -1.4%
Cc1ccccc1C1(CNC(=O)N2CCC(CC(N)=O)CC2)CC1 | 4.48%
COCCN1CCCn2c(nc(Cn3cncn3)cc2=O)C1 | 3.39%
